Measured values as given in ChEMBL document CHEMBL3763086, “Salicylanilide N-monosubstituted carbamates: Synthesis and in vitro antimicrobial activity” (2016).
≈ marks a conversion by molar mass, not a printed value.

Experiments:
Type in all cases: functional
Lichtheimia corymbifera [1] = test: Antifungal activity against Absidia corymbifera 272 after 48 hrs by microbroth dilution method; settings: Lichtheimia corymbifera, 272, 48 h
Candida tropicalis [2] = test: Antifungal activity against Candida tropicalis 156 after 48 hrs by microbroth dilution method; settings: Candida tropicalis, 156, 48 h
Trichosporon asahii [3] = test: Antifungal activity against Trichosporon asahii 1188 after 48 hrs by microbroth dilution method; settings: Trichosporon asahii, 1188, 48 h
[4] = tested on: Trichophyton mentagrophytes; test: Antifungal activity against Trichophyton mentagrophytes 445 after 72 hrs by microbroth dilution method; settings: Trichophyton mentagrophytes, 445, 72 h
Pichia kudriavzevii [5] = test: Antifungal activity against Candida krusei E28 after 48 hrs by microbroth dilution method; settings: E28, 48 h
Staphylococcus aureus [6] = test: Antibacterial activity against methicillin-resistant Staphylococcus aureus H 5996/08 after 24 hrs by microbroth dilution method; settings: H 5996/08, 24 h
Procedure, shortened: (§1)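 Microdilution broth method modified after M07-A07 in Mueller-Hinton broth adjusted to pH 7.4 (±0.2). Inoculum prepared in sterile water to 0.5 McFarland (1.5 × 10^8 CFU/mL). MIC taken as growth reduction versus control (IC95 per table header), read visually and spectrophotometrically at 540 nm after 24 and 48 h incubation in the dark.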

Lichtheimia corymbifera [7] = test: Antifungal activity against Absidia corymbifera 272 after 24 hrs by microbroth dilution method; settings: Lichtheimia corymbifera, 272, 24 h
[8] = tested on: Staphylococcus epidermidis; test: Antibacterial activity against Staphylococcus epidermidis H 6966/08 after 48 hrs by microbroth dilution method; settings: H 6966/08, 48 h
Procedure, shortened: (§2)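 Microbroth dilution modified per M07-A07 in Mueller-Hinton broth, pH 7.4 (±0.2). Inoculum in sterile water adjusted to 0.5 McFarland. MIC taken as growth reduction of at least 90% (IC90) versus control, read visually and at 540 nm after 24 and 48 h incubation in the dark.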

Klebsiella pneumoniae [9] = test: Antibacterial activity against Klebsiella pneumoniae D 11750/08 after 48 hrs by microbroth dilution method; settings: D 11750/08, 48 h; procedure, shortened: as §2
[10] = tested on: Trichophyton mentagrophytes; test: Antifungal activity against Trichophyton mentagrophytes 445 after 120 hrs by microbroth dilution method; settings: Trichophyton mentagrophytes, 445, 120 h
Klebsiella pneumoniae [11] = test: Antibacterial activity against ESBL-positive Klebsiella pneumoniae J 14368/08 after 48 hrs by microbroth dilution method; settings: J 14368/08, 48 h; procedure, shortened: as §2
Staphylococcus aureus [12] = test: Antibacterial activity against methicillin-resistant Staphylococcus aureus H 5996/08 after 48 hrs by microbroth dilution method; settings: H 5996/08, 48 h; procedure, shortened: as §1
Pichia kudriavzevii [13] = test: Antifungal activity against Candida krusei E28 after 24 hrs by microbroth dilution method; settings: E28, 24 h
Candida albicans [14] = test: Antifungal activity against Candida albicans ATCC 44859 after 24 hrs by microbroth dilution method; settings: ATCC 44859, 24 h
Candida tropicalis [15] = test: Antifungal activity against Candida tropicalis 156 after 24 hrs by microbroth dilution method; settings: Candida tropicalis, 156, 24 h
Escherichia coli [16] = test: Antibacterial activity against Escherichia coli CCM 4517 after 24 hrs by microbroth dilution method; settings: CCM 4517, 24 h; procedure, shortened: as §2
Escherichia coli [17] = test: Antibacterial activity against Escherichia coli CCM 4517 after 48 hrs by microbroth dilution method; settings: CCM 4517, 48 h; procedure, shortened: as §2
Klebsiella pneumoniae [18] = test: Antibacterial activity against ESBL-positive Klebsiella pneumoniae J 14368/08 after 24 hrs by microbroth dilution method; settings: J 14368/08, 24 h; procedure, shortened: as §2
Enterococcus sp. [19] = test: Antibacterial activity against Enterococcus sp. J 14365/08 after 48 hrs by microbroth dilution method; settings: J 14365/08, 48 h; procedure, shortened: as §2
Enterococcus sp. [20] = test: Antibacterial activity against Enterococcus sp. J 14365/08 after 24 hrs by microbroth dilution method; settings: J 14365/08, 24 h; procedure, shortened: as §2
Candida albicans [21] = test: Antifungal activity against Candida albicans ATCC 44859 after 48 hrs by microbroth dilution method; settings: ATCC 44859, 48 h
Staphylococcus aureus [22] = test: Antibacterial activity against Staphylococcus aureus CCM 4516/08 after 48 hrs by microbroth dilution method; settings: CCM 4516/08, 48 h; procedure, shortened: as §1
Nakaseomyces glabratus [23] = test: Antifungal activity against Candida glabrata 20/I after 48 hrs by microbroth dilution method
Trichosporon asahii [24] = test: Antifungal activity against Trichosporon asahii 1188 after 24 hrs by microbroth dilution method; settings: Trichosporon asahii, 1188, 24 h
[25] = tested on: Staphylococcus epidermidis; test: Antibacterial activity against Staphylococcus epidermidis H 6966/08 after 24 hrs by microbroth dilution method; settings: H 6966/08, 24 h; procedure, shortened: as §2
Klebsiella pneumoniae [26] = test: Antibacterial activity against Klebsiella pneumoniae D 11750/08 after 24 hrs by microbroth dilution method; settings: D 11750/08, 24 h; procedure, shortened: as §2
Nakaseomyces glabratus [27] = test: Antifungal activity against Candida glabrata 20/I after 24 hrs by microbroth dilution method
Staphylococcus aureus [28] = test: Antibacterial activity against Staphylococcus aureus CCM 4516/08 after 24 hrs by microbroth dilution method; settings: CCM 4516/08, 24 h; procedure, shortened: as §2

Structure (SMILES): O=C(NC1CCCCC1)Oc1ccc(Cl)cc1C(=O)Nc1ccc(Cl)cc1
- MIC (Lichtheimia corymbifera [1]): 125 µM (≈ 50.9 µg/mL)
- MIC (Candida tropicalis [2]): > 125 µM
- MIC (Trichosporon asahii [3]): 125 µM (≈ 50.9 µg/mL)
- MIC [4]: 7.81 µM (≈ 3.18 µg/mL)
- MIC (Pichia kudriavzevii [5]): 125 µM (≈ 50.9 µg/mL)
- MIC (Staphylococcus aureus [6]): 3.9 µM (≈ 1.59 µg/mL)
- MIC (Lichtheimia corymbifera [7]): 125 µM (≈ 50.9 µg/mL)
- MIC [8]: 0.98 µM (≈ 0.399 µg/mL)
- MIC (Klebsiella pneumoniae [9]): > 125 µM
- MIC [10]: 7.81 µM (≈ 3.18 µg/mL)
- MIC (Klebsiella pneumoniae [11]): > 125 µM
- MIC (Staphylococcus aureus [12]): 15.6 µM (≈ 6.36 µg/mL)
- MIC (Pichia kudriavzevii [13]): 125 µM (≈ 50.9 µg/mL)
- MIC (Candida albicans [14]): > 125 µM
- MIC (Candida tropicalis [15]): > 125 µM
- MIC (Escherichia coli [16]): > 125 µM
- MIC (Escherichia coli [17]): > 125 µM
- MIC (Klebsiella pneumoniae [18]): > 125 µM
- MIC (Enterococcus sp. [19]): > 125 µM
- MIC (Enterococcus sp. [20]): > 125 µM
- MIC (Candida albicans [21]): > 125 µM
- MIC (Staphylococcus aureus [22]): 7.81 µM (≈ 3.18 µg/mL)
- MIC (Nakaseomyces glabratus [23]): > 125 µM
- MIC (Trichosporon asahii [24]): 125 µM (≈ 50.9 µg/mL)
- MIC [25]: 0.98 µM (≈ 0.399 µg/mL)
- MIC (Klebsiella pneumoniae [26]): > 125 µM
- MIC (Nakaseomyces glabratus [27]): > 125 µM
- MIC (Staphylococcus aureus [28]): 1.95 µM (≈ 0.794 µg/mL)
